Measured values reported in ChEMBL document CHEMBL3877271, “Antagonizing STAT3 activation with benzo[b]thiophene 1, 1-dioxide based small molecules” (Eur J Med Chem, 2017).
Calls of active or inactive are those of the source. The rule behind the calls is not given here.

Columns and labels:
[1] = Antiproliferative activity against human MDA-MB-231 cells after 72 hrs by MTT assay; type: functional, cell-based; conditions: MDA-MB-231, 72 h
In short: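 Cells in RPMI-1640 with 10% FBS, penicillin/streptomycin, 37 °C, 5% CO₂; seeded 3000-5000 cells/well, left overnight (16 h), then medium replaced with fresh medium holding serial dilutions in triplicate for 72 h. MTT read-out; viability = absorbance of treated/solvent control × 100%. Stattic served as reference.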

[2] = system: A549; assay: Potency index, ratio of stattic IC50 to compound IC50 for human A549 cells; type: functional
[3] = target: Signal transducer and activator of transcription 3 (Homo sapiens) (UniProt P40763); assay: Inhibition of IL-6-stimulated STAT3 phosphorylation in human MDA-MB-231 cells preincubated for 12 hrs followed by IL-6 addition measured after 30 mins by Western blot method; type: cell-based
In short: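 Cells adhered overnight in 6-well plates, then serum-starved. Left untreated or given 1-5 µM for 12 h, then stimulated with IL-6 (25 ng/mL). Harvested 30 min later for western blot of p-STAT3.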

[4] = target: Signal transducer and activator of transcription 3 (Homo sapiens) (UniProt P40763); assay: Inhibition of STAT3 dimer DNA binding activity in human MDA-MB-231 nuclear extract at 1 to 5 uM preincubated for 24 hrs followed by addition of [32P]hSIE by electrophoretic mobility shift assay
In short: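 Cells treated 24 h in fresh growth medium. Nuclear extracts of equal total protein incubated with ³²P-labelled hSIE oligonucleotide probe and resolved by EMSA; Stattic 5 µM as comparator.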

[5] = target: Signal transducer and activator of transcription 3 (Homo sapiens) (UniProt P40763); assay: Inhibition of STAT3 in human MDA-MB-231 cells assessed as downregulation of Bcl2 expression at 1 to 5 uM after 24 hrs by Western blot method; type: cell-based
In short: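 MDA-MB-231 cells treated 24 h, trypsinised and lysed in RIPA buffer (50 mM Tris-HCl pH 7.4, 150 mM NaCl, 0.25% deoxycholate, 1% NP-40, 1 mM EDTA, protease inhibitors). Equal total protein from whole-cell lysates immunoblotted; Stattic 5 µM used as comparator.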

[6] = system: MDA-MB-231; assay: Induction of apoptosis in human MDA-MB-231 cells after 24 hrs by Annexin-V FITC/propidium iodide staining based flow cytometry; type: functional, cell-based
[7] = system: MDA-MB-231; assay: Induction of apoptosis in human MDA-MB-231 cells assessed as early apoptotic cells at 5 uM after 24 hrs by Annexin-V FITC/propidium iodide staining based flow cytometry (reference value: 3.8%); type: functional
[8] = system: MDA-MB-231; assay: Induction of apoptosis in human MDA-MB-231 cells assessed as early apoptotic cells at 7 uM after 24 hrs by Annexin-V FITC/propidium iodide staining based flow cytometry (reference value: 3.8%); type: functional
[9] = system: MDA-MB-231; assay: Induction of apoptosis in human MDA-MB-231 cells assessed as late apoptotic cells at 7 uM after 24 hrs by Annexin-V FITC/propidium iodide staining based flow cytometry (reference value: 1.8%); type: functional
[10] = system: MDA-MB-231; assay: Induction of ROS generation in human MDA-MB-231 cells at 1 uM after 24 hrs by DCFH-DA staining based flow cytometry relative to control; type: functional
In short: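 3 × 10⁵ cells/well in 6-well plates treated 24 h (0, 1, 3, 5 µM). Medium replaced with serum-free medium holding DCFH-DA at 10 µM final, 20 min at 37 °C. Cells washed twice, trypsinised, resuspended in warm PBS and read by flow cytometry.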

[11] = Antitumor activity against mouse 4T1 cells implanted in ICR mouse assessed as tumor growth inhibition at 10 mg/kg, ip daily for 11 consecutive days measured on day 12 relative to control; type: functional; conditions: 4T1, ip, 288 h, read-out: TGI
In short: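 Male ICR mice, 5 weeks old, inoculated with 2 × 10⁶ 4T1 cells at the right armpit. At 24 h, randomised into groups of 6 and dosed i.p.; vehicle PBS/DMSO (8:2) daily for 11 days. Killed day 12; tumours weighed; TI% = (1 − mean treated/mean control weight) × 100. Tumour p-STAT3 and STAT3 assessed by western blot.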

Chain of Signal transducer and activator of transcription 3 (Homo sapiens) (P40763 whole entry): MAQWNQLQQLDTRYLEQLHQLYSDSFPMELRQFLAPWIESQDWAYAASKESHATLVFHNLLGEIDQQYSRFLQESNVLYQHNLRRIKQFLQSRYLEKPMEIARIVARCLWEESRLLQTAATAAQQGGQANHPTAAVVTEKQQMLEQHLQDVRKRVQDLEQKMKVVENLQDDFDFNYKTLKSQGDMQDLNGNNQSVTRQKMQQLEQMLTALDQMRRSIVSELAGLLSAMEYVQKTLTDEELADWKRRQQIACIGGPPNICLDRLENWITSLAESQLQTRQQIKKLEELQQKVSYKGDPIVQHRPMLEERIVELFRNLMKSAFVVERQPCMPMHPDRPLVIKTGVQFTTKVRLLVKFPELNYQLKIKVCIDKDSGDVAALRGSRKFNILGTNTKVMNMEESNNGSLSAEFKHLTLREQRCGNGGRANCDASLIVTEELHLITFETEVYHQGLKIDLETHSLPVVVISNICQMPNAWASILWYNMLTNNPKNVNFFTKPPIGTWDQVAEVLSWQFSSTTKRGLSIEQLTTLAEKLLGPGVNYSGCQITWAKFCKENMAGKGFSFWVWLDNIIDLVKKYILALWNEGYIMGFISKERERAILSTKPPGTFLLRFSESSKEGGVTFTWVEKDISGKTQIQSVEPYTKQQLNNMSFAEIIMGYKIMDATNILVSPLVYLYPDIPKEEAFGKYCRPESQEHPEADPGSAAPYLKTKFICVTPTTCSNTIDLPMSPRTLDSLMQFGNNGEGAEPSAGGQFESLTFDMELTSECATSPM

## O=S1(=O)C=Cc2cccc(Nc3cccc(C(F)(F)F)c3)c21
[1]
  IC50: 680 nM
[2]
  Ratio IC50: 1.5 - 12
[3]
  inhibition: Dose-dependent effect
[4]
  inhibition: Active
[5]
  inhibition: Active
[6]
  Activity: Dose-dependent effect
[7]
  Activity: 10.3%
[8]
  Activity: 12.2%
[9]
  Activity: 8.7%
[10]
  fold change (FC): 1.37
[11]
  inhibition in vivo at 10 mg/kg: 61%
